Data from ChEMBL document CHEMBL1127811, “Inhibitors of cholesterol biosynthesis. 2. Hypocholesterolemic and antioxidant activities of benzopyran and tetrahydronaphthalene analogues of the tocotrienols” (J Med Chem, 1994).
Values joined by “and” are separate entries in the source; they are usually repeats but may differ in a detail not shown here. Identical values can stand only once.

Columns and labels:
Gallus gallus [1] = species: Gallus gallus; experiment: Ratio of HDL/total cholesterol value; format: functional
Summary of the method: (§1)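 Six-week-old male chickens fed corn-soybean control diet with test compound at 50 ppm. Birds fasted 36 h, then refed 48 h before sacrifice. Serum total, LDL and HDL cholesterol and triglycerides measured (mg/100 mL), HDL/total ratio computed. Means ± SD, n = 6–12 per group, also as % of control. Significance p < 0.01 within each study.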

Gallus gallus [2] = species: Gallus gallus; experiment: (§2) Hypocholesterolemic activity in 6-week old male mormocholesterolemic chickens using experiment 4; format: functional
Summary of the method: (§3)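 Male chickens, 6 weeks old. Test compound mixed at 50 ppm into a corn-soybean control diet; controls get the diet alone. After the feeding period, birds are fasted 36 h and refed 48 h before sacrifice. Serum total, LDL and HDL cholesterol (mg/100 mL) and triglycerides measured; expressed as mean ± SD and percent of control, n = 6–12 per group.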

Gallus gallus [3] = species: Gallus gallus; experiment: (§4) Hypocholesterolemic activity in 6-week old male mormocholesterolemic chickens using experiment 1; format: functional; summary of the method: as §3
Gallus gallus [4] = species: Gallus gallus; experiment: (§5) Hypocholesterolemic activity in 6-week old male mormocholesterolemic chickens using experiment 3; format: functional; summary of the method: as §3
[5] = LDL oxidation assay as spectrophotometric determination of TBARS; format: functional
Summary of the method: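 LDL (0.5 mg/mL protein stock) in saline/20 mM HEPES with drug in ethanol, oxidised by CuSO4 (4 × 10⁻⁴ M stock), 37 °C, 5 h, in duplicate. Stopped with EDTA; TCA/TBA added, boiled 30 min, A535 read. Malonaldehyde equivalents from tetramethoxypropane standard curve. IC50 = concentration inhibiting 50% TBARS vs ethanol controls.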

Gallus gallus [6] = species: Gallus gallus; experiment: as §4; format: functional; summary of the method: as §1; remark: listed apart in the source
[7] = Compound oxidation potential using cyclic voltametry; format: ADME
Gallus gallus [8] = species: Gallus gallus; experiment: as §5; format: functional; summary of the method: as §1; remark: listed apart in the source
Gallus gallus [9] = species: Gallus gallus; experiment: as §2; format: functional; summary of the method: as §1; remark: listed apart in the source
HepG2 = experiment: In vitro inhibition of cholesterol biosynthesis in Hep G2 cells; format: functional, Homo sapiens; set-up: concentration or dose not given beside the values
Summary of the method: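 HepG2 human hepatoma cells incubated 4 h with compound at 10 μM, DMSO vehicle controls. Mean % inhibition vs controls, SD ≤ ±10%, n ≥ 8.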

[10] = biological target: T1, 3-hydroxy-3-methylglutaryl-coenzyme A reductase (Homo sapiens) (UniProt P04035); experiment: In vitro suppression of HMG-CoA reductase (HMGR) in Hep G2 cells; format: cell-based; set-up: concentration or dose not given beside the values; details: HepG2, concentration not given here
T1 sequence (whole entry): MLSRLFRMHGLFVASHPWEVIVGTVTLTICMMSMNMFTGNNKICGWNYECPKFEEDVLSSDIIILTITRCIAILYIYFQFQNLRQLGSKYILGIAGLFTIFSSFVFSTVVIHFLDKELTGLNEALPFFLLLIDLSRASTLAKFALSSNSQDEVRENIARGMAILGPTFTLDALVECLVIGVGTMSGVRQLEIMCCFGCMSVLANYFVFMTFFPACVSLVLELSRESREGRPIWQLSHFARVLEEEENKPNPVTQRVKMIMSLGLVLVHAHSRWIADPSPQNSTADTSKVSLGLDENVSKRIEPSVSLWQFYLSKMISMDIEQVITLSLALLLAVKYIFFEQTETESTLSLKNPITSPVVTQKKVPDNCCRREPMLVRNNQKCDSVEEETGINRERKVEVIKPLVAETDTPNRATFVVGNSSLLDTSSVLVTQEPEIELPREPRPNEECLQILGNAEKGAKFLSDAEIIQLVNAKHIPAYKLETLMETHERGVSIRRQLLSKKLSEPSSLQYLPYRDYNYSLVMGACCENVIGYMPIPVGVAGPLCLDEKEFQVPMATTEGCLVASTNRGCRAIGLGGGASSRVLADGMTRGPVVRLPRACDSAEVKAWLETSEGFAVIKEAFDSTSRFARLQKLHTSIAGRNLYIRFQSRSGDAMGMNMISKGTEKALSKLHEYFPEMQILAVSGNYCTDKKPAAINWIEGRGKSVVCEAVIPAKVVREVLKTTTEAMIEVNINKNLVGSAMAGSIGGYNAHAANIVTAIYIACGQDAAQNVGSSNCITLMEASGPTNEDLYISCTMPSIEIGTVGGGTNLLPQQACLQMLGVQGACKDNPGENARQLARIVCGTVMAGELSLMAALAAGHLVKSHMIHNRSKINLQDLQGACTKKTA
Summary of the method: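 HepG2 cells treated 4 h with compound at 10 μM, DMSO vehicle controls. HMG-CoA reductase activity assayed in microsomal fraction isolated at end of incubation. Mean % suppression vs controls, SD ≤ ±10%, n ≥ 8.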

Gallus gallus [11] = species: Gallus gallus; experiment: (§6) Hypocholesterolemic activity in 6-week old male mormocholesterolemic chickens using experiment 2; format: functional; summary of the method: as §3
Gallus gallus [12] = species: Gallus gallus; experiment: as §6; format: functional; summary of the method: as §1; remark: listed apart in the source
[13] = Oxidation potential assay as cyclic voltametry; not electrochemically active within scan range; format: functional

**Q.** With `CC(C)=CCC/C(C)=C/CC/C(C)=C/CCC1(C)CCc2cc(O)c(C)c(C)c2O1` (stereo not drawn) as the molecule, how does the Ratio (Gallus gallus [1]) read?
**A.** 0.74 and 0.62 and 0.68

**Q.** What about the LDL cholesterol (Gallus gallus [2]) of the same molecule?
**A.** 33 mg 100ml-1

**Q.** And the LDL cholesterol (Gallus gallus [3])?
**A.** 29 mg 100ml-1

**Q.** And the LDL cholesterol (Gallus gallus [4])?
**A.** 51 mg 100ml-1

**Q.** What about the IC50 [5] of the same molecule?
**A.** 1.8 µM

**Q.** What about the HDL cholesterol (Gallus gallus [6]) of the same molecule?
**A.** 89 mg 100ml-1

**Q.** And the Total cholesterol (Gallus gallus [6])?
**A.** 121 mg 100ml-1

**Q.** And the Triglycerides (Gallus gallus [6])?
**A.** 62 mg 100ml-1

**Q.** What about the Potential [7] of the same molecule?
**A.** 0.94

**Q.** And the HDL cholesterol (Gallus gallus [8])?
**A.** 94 mg 100ml-1

**Q.** And the Total cholesterol (Gallus gallus [8])?
**A.** 151 mg 100ml-1

**Q.** And the Triglycerides (Gallus gallus [8])?
**A.** 83 mg 100ml-1

**Q.** What about the HDL cholesterol (Gallus gallus [9]) of the same molecule?
**A.** 85 mg 100ml-1

**Q.** And the Total cholesterol (Gallus gallus [9])?
**A.** 125 mg 100ml-1

**Q.** And the Triglycerides (Gallus gallus [9])?
**A.** 57 mg 100ml-1

**Q.** What about the Inhibition (HepG2) of the same molecule?
**A.** 69%

**Q.** What about the inhibition [10] of the same molecule?
**A.** 61%

**Q.** With `CC(C)=CCC/C(C)=C/CC/C(C)=C/CCC1(C)CCc2cc(O)ccc2C1` (stereo not drawn) as the molecule, how does the Ratio (Gallus gallus [1]) read?
**A.** 0.68

**Q.** What about the LDL cholesterol (Gallus gallus [11]) of the same molecule?
**A.** 28 mg 100ml-1

**Q.** And the Potential [7]?
**A.** 1.48

**Q.** What about the HDL cholesterol (Gallus gallus [12]) of the same molecule?
**A.** 85 mg 100ml-1

**Q.** And the Total cholesterol (Gallus gallus [12])?
**A.** 125 mg 100ml-1

**Q.** What about the Triglycerides (Gallus gallus [12]) of the same molecule?
**A.** 86 mg 100ml-1

**Q.** And the Inhibition (HepG2)?
**A.** 58%

**Q.** Which Potential [13] does the source give for `CC(C)=CCC/C(C)=C/CC/C(C)=C/CCC1(C)CCc2ccccc2O1` (stereo not drawn) here?
**A.** Not electrochemically active

**Q.** What about the Inhibition (HepG2) of the same molecule?
**A.** 45%

**Q.** And the inhibition [10]?
**A.** 0%

**Q.** For `CC(C)=CCC/C(C)=C/CC/C(C)=C/CCC1CCc2cc(O)ccc2O1` (stereo not drawn), which Ratio (Gallus gallus [1]) is on record?
**A.** 0.73

**Q.** What about the LDL cholesterol (Gallus gallus [11]) of the same molecule?
**A.** 23 mg 100ml-1

**Q.** And the HDL cholesterol (Gallus gallus [12])?
**A.** 86 mg 100ml-1

**Q.** What about the Total cholesterol (Gallus gallus [12]) of the same molecule?
**A.** 118 mg 100ml-1

**Q.** And the Triglycerides (Gallus gallus [12])?
**A.** 81 mg 100ml-1

**Q.** What about the Inhibition (HepG2) of the same molecule?
**A.** 71%
